In ChEMBL document CHEMBL5375970, “Discovery of Potent and Selective WDR5 Proteolysis Targeting Chimeras as Potential Therapeutics for Pancreatic Cancer” (J Med Chem, 2023):
Calls of active or inactive are those of the source.

Tests used:
[1] = molecular target: T1, von Hippel-Lindau disease tumor suppressor/WD repeat-containing protein 5 (Homo sapiens, UniProt P61964+P40337); assay: PROTAC activity at VHL/WDR5 in human MIA PaCa-2 cells assessed as decrease in WDR5 protein by measuring degradation concentration incubated for 18 hrs by Western blotting analysis; assay type: cell-based
Procedure, shortened: (§1)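 MIA PaCa-2 cells were grown in DMEM with 10% FBS and treated with a concentration series for 18 h. Total lysates were Western blotted for WDR5 against a tubulin loading control using fluorescent secondary antibodies. DC50 and Dmax were fitted from 4 independent experiments.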

[2] = molecular target: T1, von Hippel-Lindau disease tumor suppressor/WD repeat-containing protein 5; assay: PROTAC activity at VHL/WDR5 in human MIA PaCa-2 cells assessed as degradation of WDR5 protein at 0.5 uM incubated for 4 hrs in presence of carfilzomib by Western blotting analysis; assay type: cell-based
Procedure, shortened: (§2)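 Rescue: MIA PaCa-2 cells pretreated for 2 h with 0.4 μM carfilzomib or with OICR-9429 at several concentrations, then given DMSO or 0.5 μM compound for a further 4 h. WDR5 immunoblotted against tubulin. Representative of at least two experiments.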

[3] = molecular target: T1, von Hippel-Lindau disease tumor suppressor/WD repeat-containing protein 5; assay: PROTAC activity at VHL/WDR5 in human MIA PaCa-2 cells assessed as hook effect upto 50 uM incubated for 18 hrs by Western blotting analysis; assay type: cell-based
Procedure, shortened: (§3)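 Five PDAC lines (MIA PaCa-2 in DMEM; BxPC-3, HPAF-II, Panc10.05 and PANC-1 in RPMI 1640; all with 10% FBS) given DMSO or compound over a concentration range up to 50 μM for 18 h. Lysates immunoblotted for WDR5 against tubulin. For MIA PaCa-2, DC50 and Dmax were fitted from 4 independent experiments.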

[4] = molecular target: T1, von Hippel-Lindau disease tumor suppressor/WD repeat-containing protein 5; assay: PROTAC activity at VHL/WDR5 in human MIA PaCa-2 cells assessed as degradation of WDR5 protein at 1.5 uM incubated for 2 hrs by Western blotting analysis; assay type: cell-based
Procedure, shortened: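 MIA PaCa-2 cells given DMSO or 1.5 μM compound for 2 h. Lysates prepared for proteomics were checked by WDR5 immunoblot.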

[5] = molecular target: T1, von Hippel-Lindau disease tumor suppressor/WD repeat-containing protein 5; assay: PROTAC activity at VHL/WDR5 in human MIA PaCa-2 cells assessed as degradation of WDR5 protein at 0.1 uM incubated for 2 hrs by Western blotting analysis; assay type: cell-based
Procedure, shortened: (§4)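 Time course: MIA PaCa-2 cells given DMSO or 0.1 μM compound and harvested at the indicated times. Lysates immunoblotted for WDR5, with tubulin as loading control. Representative of at least two independent experiments.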

[6] = molecular target: T1, von Hippel-Lindau disease tumor suppressor/WD repeat-containing protein 5; assay: PROTAC activity at VHL/WDR5 in human HPAF-II cells assessed as hook effect upto 50 uM incubated for 18 hrs by Western blotting analysis; assay type: cell-based; procedure, shortened: as §3
[7] = molecular target: T1, von Hippel-Lindau disease tumor suppressor/WD repeat-containing protein 5; assay: PROTAC activity at VHL/WDR5 in human BXPC-3 cells assessed as degradation of WDR5 protein incubated for 18 hrs by Western blotting analysis; assay type: cell-based; procedure, shortened: as §3
Panc1005 = assay: Growth inhibition of human Panc1005 cells incubated for 6 days by MTS assay; assay type: functional; conditions: Panc1005, 144 h, time 6 day
Procedure, shortened: (§5)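 MTS read-out. PDAC cells seeded at 500 or 1000 per well and exposed to a compound concentration series for 6 days, with medium plus fresh compound replaced every 2 days. MTS incubated 0.5–2 h, absorbance read at 490 nm. Growth normalized to DMSO. Three independent experiments, mean ± SEM; GI50 by nonlinear regression.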

[8] = Cmax in Swiss albino mouse at 75 mg/kg,ip administration measured for 0.5 hrs by LC-MS/MS analysis; assay type: ADME, organism-based; set-up: time 0.5 hrs, dose 75 mg/kg, route ip; conditions: in vivo
Procedure, shortened: (§6)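 Six male Swiss albino mice were each given one intraperitoneal dose of a solution formulation at 75 mg/kg. […] Plasma was quantified by LC–MS/MS (LLOQ 5.03 ng/mL), values are means of three mice per time point, and PK was derived by nonlinear regression.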

[9] = molecular target: T1, von Hippel-Lindau disease tumor suppressor/WD repeat-containing protein 5; assay: PROTAC activity at VHL/WDR5 in human PANC-1 cells assessed as degradation of WDR5 protein incubated for 18 hrs by Western blotting analysis; assay type: cell-based; procedure, shortened: as §3
[10] = Toxicity in Swiss albino mouse assessed as clinical signs of toxicity at 75 mg/kg,ip observed after 0.5 to 12 hrs; assay type: organism-based; conditions: in vivo, time 0.5-12 hrs
Procedure, shortened: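 Six male Swiss albino mice were given one intraperitoneal dose of a solution formulation at 75 mg/kg and observed for clinical signs during the 12 h PK sampling period (0.5–12 h).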

[11] = molecular target: T1, von Hippel-Lindau disease tumor suppressor/WD repeat-containing protein 5; assay: PROTAC activity at VHL/WDR5 in human MIA PaCa-2 cells assessed as degradation of WDR5 protein at 0.5 uM incubated for 4 hrs in presence of OICR-9429 by Western blotting analysis; assay type: cell-based; procedure, shortened: as §2
[12] = molecular target: T1, von Hippel-Lindau disease tumor suppressor/WD repeat-containing protein 5; assay: PROTAC activity at VHL/WDR5 in human HPAF-II cells assessed as degradation of WDR5 protein incubated for 18 hrs by Western blotting analysis; assay type: cell-based; procedure, shortened: as §3
[13] = Binding affinity to His-tagged VCB/full-length N-terminal His-tagged WDR5 (unknown origin) expressed in Escherichia coli BL21 (DE3) cells assessed as dissociation constant by isothermal titration calorimetry; set-up: species or system Homo sapiens
Procedure, shortened: (§7)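 Inverse ITC was run with His-tagged VCB (pVHL54–213 co-expressed with EloB1–104 and EloC1–112) and E. coli BL21(DE3)-expressed WDR5, both purified by HisTrap and Superdex 200 gel filtration. Titrations were VCB into ligand, VCB into the ligand–WDR5 complex, and WDR5 into ligand. Three independent replicates were done, reported as mean ± SD, and the first injection was excluded from fitting.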

HPAF-II = assay: Growth inhibition of human HPAF-II cells incubated for 6 days by MTS assay; assay type: functional; conditions: 144 h, time 6 day; procedure, shortened: as §5
[14] = molecular target: T1, von Hippel-Lindau disease tumor suppressor/WD repeat-containing protein 5; assay: PROTAC activity at VHL/WDR5 in human Panc1005 cells assessed as hook effect upto 50 uM incubated for 18 hrs by Western blotting analysis; assay type: cell-based; procedure, shortened: as §3
[15] = molecular target: T1, von Hippel-Lindau disease tumor suppressor/WD repeat-containing protein 5; assay: PROTAC activity at VHL/WDR5 in human MIA PaCa-2 cells assessed as maximal degradation of WDR5 protein incubated for 18 hrs by Western blotting analysis relative to control; assay type: cell-based; procedure, shortened: as §1
MIA PaCa-2 = assay: Growth inhibition of human MIA PaCa-2 cells incubated for 6 days by MTS assay; assay type: functional; conditions: MIA PaCa-2, 144 h, time 6 day; procedure, shortened: as §5
[16] = Drug distribution in Swiss albino mouse plasma at 75 mg/kg,ip administration measured for 12 hrs by LC-MS/MS analysis; assay type: ADME, organism-based; procedure, shortened: as §6
BXPC-3 = assay: Growth inhibition of human BXPC-3 cells incubated for 6 days by MTS assay; assay type: functional; conditions: BXPC-3, 144 h, time 6 day; procedure, shortened: as §5
[17] = AUC (0 to last) in Swiss albino mouse at 75 mg/kg,ip administration measured for 0.5 to 12 hrs by LC-MS/MS analysis; assay type: ADME, organism-based; set-up: time upper 12 hrs, dose 75 mg/kg, time lower 0.5 hrs, route ip; conditions: in vivo; procedure, shortened: as §6
[18] = molecular target: WD repeat-containing protein 5 (Homo sapiens, UniProt P61964); assay: Binding affinity to full-length N-terminal His-tagged WDR5 (unknown origin) expressed in Escherichia coli BL21 (DE3) cells assessed as dissociation constant by isothermal titration calorimetry; procedure, shortened: as §7
[19] = Drug distribution in Swiss albino mouse plasma at 75 mg/kg,ip administration measured for 4 hrs by LC-MS/MS analysis; assay type: ADME, organism-based; procedure, shortened: as §6
[20] = molecular target: T1, von Hippel-Lindau disease tumor suppressor/WD repeat-containing protein 5; assay: PROTAC activity at VHL/WDR5 in human MIA PaCa-2 cells assessed as degradation of WDR5 protein incubated for 18 hrs by Western blotting analysis; assay type: cell-based; procedure, shortened: as §3
[21] = molecular target: T1, von Hippel-Lindau disease tumor suppressor/WD repeat-containing protein 5; assay: PROTAC activity at VHL/WDR5 in human Panc1005 cells assessed as degradation of WDR5 protein incubated for 18 hrs by Western blotting analysis; assay type: cell-based; procedure, shortened: as §3
[22] = molecular target: T1, von Hippel-Lindau disease tumor suppressor/WD repeat-containing protein 5; assay: PROTAC activity at VHL/WDR5 in human MIA PaCa-2 cells assessed as degradation of WDR5 protein at 1.5 uM incubated for 2 hrs by TMT-labeled mass spectrometry based quantitative proteomics assay; assay type: cell-based
Procedure, shortened: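 TMT proteomics: MIA PaCa-2 cells given DMSO or 1.5 μM compound (2 h in the figure legend, 2.5 h in the methods). Cells lysed in 8 M urea pH 8.0, reduced with DTT, alkylated with iodoacetamide, then digested with LysC/trypsin overnight at 37 °C. Peptides TMT10plex-labelled and analyzed by MS. Cutoffs P < 0.01 and log2 fold change > 0.5, three biological replicates.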

[23] = molecular target: T1, von Hippel-Lindau disease tumor suppressor/WD repeat-containing protein 5; assay: PROTAC activity at VHL/WDR5 in human BXPC-3 cells assessed as hook effect upto 50 uM incubated for 18 hrs by Western blotting analysis; assay type: cell-based; procedure, shortened: as §3
[24] = molecular target: T1, von Hippel-Lindau disease tumor suppressor/WD repeat-containing protein 5; assay: PROTAC activity at VHL/WDR5 in human MIA PaCa-2 cells assessed as maximal degradation of WDR5 protein at 0.1 uM incubated for 24 hrs by Western blotting analysis; assay type: cell-based; procedure, shortened: as §4
[25] = molecular target: T1, von Hippel-Lindau disease tumor suppressor/WD repeat-containing protein 5; assay: PROTAC activity at VHL/WDR5 in human MIA PaCa-2 cells assessed as degradation of WDR5 protein at 0.1 uM by Western blotting analysis; assay type: cell-based; conditions: TDE = time-dependent effect; procedure, shortened: as §4
[26] = molecular target: T1, von Hippel-Lindau disease tumor suppressor/WD repeat-containing protein 5; assay: PROTAC activity at VHL/WDR5 in human PANC-1 cells assessed as hook effect upto 50 uM incubated for 18 hrs by Western blotting analysis; assay type: cell-based; procedure, shortened: as §3
PANC-1 = assay: Growth inhibition of human PANC-1 cells incubated for 6 days by MTS assay; assay type: functional; conditions: PANC-1, 144 h, time 6 day; procedure, shortened: as §5

Cc1ncsc1-c1ccc(CNC(=O)[C@@H]2C[C@@H](O)CN2C(=O)[C@@H](NC(=O)CNC(=O)c2ccc(F)c(-c3ccc(N4C[C@@H](C)N(C)[C@@H](C)C4)c(NC(=O)c4c[nH]c(=O)cc4C(F)(F)F)c3)c2)C(C)(C)C)cc1
DC50 [1]: 92 nM | Activity [2]: inactive | Activity [3]: inactive | Activity [4]: Active | Activity [5]: Active | Activity [6]: inactive | Activity [7]: Dose-Dependent Effect | GI50 (Panc1005): 14.3 µM | Cmax [8]: 5 µM | Activity [9]: Dose-Dependent Effect | Activity [10]: Non-Toxic | Activity [11]: Active | Activity [12]: Dose-Dependent Effect | Kd [13]: 232 nM | GI50 (HPAF-II): 9.2 µM | Activity [14]: inactive | Emax [15]: 73% | GI50 (MIA PaCa-2): 5.7 µM | concentration at 12 h [16]: > 100 nM | GI50 (BXPC-3): 4 µM | AUC(0-t) [17]: 7300 ng·h/mL | Kd [18]: 122 nM | concentration at 4 h [19]: 1000 nM | Activity [20]: Dose-Dependent Effect | Activity [21]: Dose-Dependent Effect | Activity [22]: Active | Activity [23]: inactive | Activity [24]: Active | Activity [25]: Tde | Activity [26]: inactive | GI50 (PANC-1): 32.7 µM
